Compound activity deposited in PubChem BioAssay by Sanford-Burnham Center for Chemical Genomics.
APJ agonist = agonists of human APJ apelin receptor. CHO-K1 APJ PathHunter beta-arrestin, luminescence; 0% DMSO wells, 100% apelin. activation, % at 20 µM. 330,000 compounds, 0.11% hits;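 active means activation more than six SD over the plate average, tested at 20 µM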
Target sequence (P35414 whole entry, looked up): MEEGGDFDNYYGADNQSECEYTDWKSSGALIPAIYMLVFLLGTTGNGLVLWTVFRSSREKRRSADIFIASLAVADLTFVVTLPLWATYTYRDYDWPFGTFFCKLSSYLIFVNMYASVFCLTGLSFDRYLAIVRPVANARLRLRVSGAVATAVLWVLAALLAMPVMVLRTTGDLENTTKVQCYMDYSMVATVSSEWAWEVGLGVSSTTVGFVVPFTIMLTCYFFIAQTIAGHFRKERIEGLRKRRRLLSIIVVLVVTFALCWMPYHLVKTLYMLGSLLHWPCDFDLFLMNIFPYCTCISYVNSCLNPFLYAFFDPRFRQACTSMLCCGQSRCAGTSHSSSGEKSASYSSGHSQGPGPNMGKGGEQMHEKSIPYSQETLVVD
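Assay system: CHO-K1 APJ beta-arrestin complementation cell line / Compound: single test compound dose, 20 µM final, 1% DMSO / Times: overnight seeding, 90 min compound at 25 °C, 1 h detection / Technique: beta-gal luminescence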
EBI2 block = blocks human EBI2 receptor beta-arrestin signaling. 360,000 compounds, 0.81% hits. P32249. EBI2 beta-arrestin recruitment, luminescence, 7a,25-OHC stimulated. inhibition, % at 5 µM; in the data active means inhibition above about 38%;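 further: enzyme fragment complementation signal reports receptor beta-arrestin coupling in cells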
CXCR6 block = inhibitors of human CXCR6 receptor; O00574; inhibition, % at 20 µM; AID 602244; CHO-K1 PathHunter CXCR6 beta-arrestin, luminescence; 360,000 compounds, 0.36% hits; in the data active means inhibition above about 34%, passing the limit was not always enough;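 further: antagonist mode with CXCL16 agonist at 10 nM final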
APJ antag = blocks the human apelin receptor APJ; P35414; CHO-K1 APJ beta-arrestin complementation, luminescence; inhibition, % at 20 µM; 330,000 compounds, 0.32% hits; AID 2521;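 active means inhibition above about 40% at 20 µM, limit read from the data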;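 further: cells challenged with 10 nM apelin-13 agonist together with compound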
CCR6 antag = CCR6 (human) receptor antagonism; inhibition, % at 20 µM; P51684; CHO-K1 CCR6 PathHunter beta-arrestin, luminescence, CCL20-stimulated; 340,000 compounds, 0.49% hits; AID 493098;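 active means compounds whose inhibition of the agonist-driven luminescence signal at 20 µM reaches about 50%, limit read from the data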;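 further: cells stimulated with CCL20 at 14 nM final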
A number is an active result. The list is not random: actives were taken first. Their share in the collection is about 1.5%.

How did CC(C)(C)C(=O)NC(=S)NNC(=O)C(c1ccccc1)c1ccccc1 do in these assays?
APJ agonist: inactive; EBI2 block: inactive; CXCR6 block: 72.1; APJ antag: inactive; CCR6 antag: 79.0

Results for Cc1ccsc1/C=N/NC(=O)CNC(=O)c1ccc(S(=O)(=O)N(C)C)cc1 ?
APJ agonist: inactive; EBI2 block: inactive; CXCR6 block: inactive; APJ antag: inactive; CCR6 antag: inactive

Results for N#CC1=C(N)C2=CCCC[C@H]2[C@H](c2ccc(Br)cc2)C1(C#N)C#N ?
EBI2 block: inactive; CXCR6 block: 46.4; CCR6 antag: 68.5

What do the screens show for `O=[N+]([O-])c1ccc(S(=O)(=O)c2cccc(C(F)(F)F)c2)nc1`?
APJ agonist: inactive; EBI2 block: inactive; CXCR6 block: 46.6; APJ antag: inactive

What do the screens show for `COc1ccc(C(=O)/C=C/C(=O)N(CC(=O)NC2CCCCC2)Cc2ccccc2OC)c(O)c1`?
EBI2 block: inactive; CXCR6 block: 63.8; CCR6 antag: 83.5

Results for COc1ccccc1CNC(=O)COc1cc(O)c2c(c1)OC(C)(C)CC2=O ?
EBI2 block: inactive; CXCR6 block: inactive

How did Oc1c(Br)cc(Br)cc1C=Nc1ccc2[nH]ncc2c1 do in these assays?
APJ agonist: 14.3; EBI2 block: inactive; CXCR6 block: inactive; APJ antag: inactive; CCR6 antag: inactive

What do the screens show for `CC(C)C[C@H]1CNC(=O)C(=O)N1C[C@@H]1CCCN1C[C@H](CC(C)C)N1C[C@H](Cc2ccccc2)N(CCc2ccccc2)C(=O)C1=O`?
EBI2 block: inactive; CXCR6 block: inactive

What do the screens show for `CCN(CC)c1ccc(/C=C(/C#N)c2nc3ccc(C)cc3[nH]2)c(OC(C)C)c1`?
APJ agonist: inactive; EBI2 block: inactive; CXCR6 block: inactive; APJ antag: inactive; CCR6 antag: 52

Results for O=C(c1ccco1)N(Cc1cccc(Cl)c1)C1CCS(=O)(=O)C1 (stereo not given) ?
APJ agonist: inactive; EBI2 block: inactive; CXCR6 block: inactive; APJ antag: inactive; CCR6 antag: inactive

How did O=[N+]([O-])c1cc([N+](=O)[O-])c2cc3ccccc3nc2c1 do in these assays?
APJ agonist: inactive; EBI2 block: 70.3; CXCR6 block: 41.1; APJ antag: inactive; CCR6 antag: inactive

Results for Cc1ccc(CNC(=O)c2ccc(Cn3cc(-c4ccc(C)cc4)nc3-c3ccncc3)cc2)cc1 ?
APJ agonist: inactive; EBI2 block: 71; CXCR6 block: inactive; APJ antag: inactive; CCR6 antag: inactive

How did COc1ccc(-c2csc(C(C)(O)c3cccc(F)c3)n2)cn1 (stereo not given) do in these assays?
EBI2 block: inactive; CXCR6 block: inactive

How did N#C/C(=C\c1ccc(O)c(O)c1)S(=O)(=O)c1ccccc1 do in these assays?
APJ agonist: inactive; EBI2 block: inactive; CXCR6 block: inactive; APJ antag: inactive; CCR6 antag: 52.7

What do the screens show for `COc1cccc(C(O)c2ncc(-c3cccc4ccccc34)[nH]2)c1` (stereo not given)?
EBI2 block: inactive; CXCR6 block: inactive

What do the screens show for `CN(C)c1ccc(/C=C2/NC(=O)NC2=O)cc1`?
APJ agonist: inactive; EBI2 block: inactive; CXCR6 block: inactive; APJ antag: inactive; CCR6 antag: inactive

Results for Cc1cccc(NC(=O)CCC(=O)N/N=C/c2cc([N+](=O)[O-])ccc2O)c1 ?
APJ agonist: inactive; EBI2 block: inactive; CXCR6 block: inactive; APJ antag: inactive; CCR6 antag: inactive

How did O=C(O)c1cc(O)c2c(c1)C(=O)c1cccc(O)c1C2=O do in these assays?
APJ agonist: inactive; EBI2 block: inactive; CXCR6 block: 48.4; APJ antag: inactive; CCR6 antag: 78.9

Results for N#C/C(=C\c1ccc(O)c([N+](=O)[O-])c1)c1nc2ccccc2s1 ?
EBI2 block: inactive; CXCR6 block: inactive; CCR6 antag: inactive

What do the screens show for `CCOC(=O)C1CCN(Cc2ccc(O)c3ncccc23)CC1`?
APJ agonist: inactive; EBI2 block: 45.1; CXCR6 block: inactive; APJ antag: inactive; CCR6 antag: inactive

Results for CN1CCN(c2c(/C=N/O)c3ccccc3n2C)CC1 ?
APJ agonist: inactive; EBI2 block: inactive; CXCR6 block: inactive; APJ antag: inactive; CCR6 antag: inactive
